Test results taken from PubChem BioAssay.
The source made the active and inactive calls.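 How the source made its calls, unless noted: active means visual image review flags a hit and inhibition of aggregation exceeds 20%; inconclusive means visual hit but inhibition at or below 20%; inactive means no hit on visual image review.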

How the values were obtained:
[1] = inhibitors of TNFa-induced NFkB p65 translocation, primary screen, imaging, HUVEC, MLSMR starter and 10KST1 sets (AID 438;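 active means inhibition above 20% together with a positive visual image hit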;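 further: compound added about 3h40 before a 20 min TNFalpha stimulation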;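 on inhibition: signal is the nuclear over cytoplasmic p65 intensity ratio per well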); conditions: HUVEC TNFa-induced p65 nuclear translocation; cell count: measured here: nuclei count (cytotoxicity indicator), at 2.08 µM; inhibition: at 2 µM, stronger effect = higher value, 0% TNFa-plus-vehicle, 100% no-TNFa wells
[2] = inhibitors of mutant huntingtin aggregation, primary screen, imaging, exon1htt(103Q)mCFP cells, high-content imaging (AID 483); conditions: exon1htt(103Q)mCFP cell line, aggregate imaging, at 2 µM; inhibition of aggregation: stronger effect = higher value; nuclei count: measured here: cell count, toxicity;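 further: compound exposure lasted 3 days before fixation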;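 on nuclei count: percent of the per-plate median nuclei count of sample wells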
[3] = inhibitors of E-selectin induction by TNFa, primary screen, imaging, HUVEC, immunofluorescence, MLSMR starter and 10KST1 sets (AID 487;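 active means visually confirmed hit in the image check and inhibition above 20%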;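 on inhibition: signal is fraction of cell area covered by stained E-selectin grains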;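 on nuclei count: 100% = median nuclei count of all wells on the same plate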); conditions: HUVEC TNFalpha-induced E-selectin immunofluorescence imaging, at 2 µM; inhibition: stronger effect = higher value; nuclei count: measured here: cell number, toxicity
[4] = target: Voltage-gated potassium channel subunit beta-2 (Rattus norvegicus) (UniProt P62483); test: KvBeta enzyme negative modulators, primary screen, biochemical, NADPH fluorescence (AID 622;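 active means fluorescence slope higher than the sample average by over 3 SD, cut at about -0.22 in these data, passing the limit was not always enough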;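 further: slope of raw intensity against log time taken from 70 to 1610 s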); conditions: recombinant KvBeta, 4-cyanobenzaldehyde reduction, at 10 µM, stronger effect = higher value
Voltage-gated potassium channel subunit beta-2 (Rattus norvegicus), sequence (P62483 whole entry, looked up): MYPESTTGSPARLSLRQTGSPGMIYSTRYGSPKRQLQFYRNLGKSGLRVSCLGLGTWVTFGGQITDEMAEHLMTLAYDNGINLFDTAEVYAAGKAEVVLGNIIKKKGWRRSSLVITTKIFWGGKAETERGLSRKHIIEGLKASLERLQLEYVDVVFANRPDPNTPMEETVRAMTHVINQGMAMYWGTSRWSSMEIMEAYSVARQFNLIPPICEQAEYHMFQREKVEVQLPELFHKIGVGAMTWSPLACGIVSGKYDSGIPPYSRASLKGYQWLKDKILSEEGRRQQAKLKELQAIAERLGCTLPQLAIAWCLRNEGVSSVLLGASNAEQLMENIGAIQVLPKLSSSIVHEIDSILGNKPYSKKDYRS

[5] = target: Voltage-gated potassium channel subunit beta-2 (Rattus norvegicus) (UniProt P62483); test: KvBeta positive modulators, primary screen, biochemical, NADPH fluorescence (AID 623;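 active means NADPH fluorescence slope more negative than the mean of all samples by about 3 SD, 99.7% confidence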;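 further: fluorescence intensity change per second fitted from 20 to 320 s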); conditions: Recombinant KvBeta, NADPH fluorescence decrease slope, 10 min; at 10 µM; stronger effect = lower value
[6] = target: Alpha-2C adrenergic receptor (Homo sapiens) (UniProt P18825); test: modulators of alpha2C/GIRK thallium flux, primary screen, cell-based, HEK293 alpha2C/GIRK1/2 (AID 624;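 active means fluorescence slope after compound addition differing from the mean of all screened samples at 99.7% confidence, in either direction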;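 further: slope of fluorescence ratio to pre-addition baseline per second over 15 to 24 s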); conditions: thallium flux BTC fluorescence, at 10 µM, actives lie on both sides
Alpha-2C adrenergic receptor (Homo sapiens), sequence (P18825 whole entry, looked up): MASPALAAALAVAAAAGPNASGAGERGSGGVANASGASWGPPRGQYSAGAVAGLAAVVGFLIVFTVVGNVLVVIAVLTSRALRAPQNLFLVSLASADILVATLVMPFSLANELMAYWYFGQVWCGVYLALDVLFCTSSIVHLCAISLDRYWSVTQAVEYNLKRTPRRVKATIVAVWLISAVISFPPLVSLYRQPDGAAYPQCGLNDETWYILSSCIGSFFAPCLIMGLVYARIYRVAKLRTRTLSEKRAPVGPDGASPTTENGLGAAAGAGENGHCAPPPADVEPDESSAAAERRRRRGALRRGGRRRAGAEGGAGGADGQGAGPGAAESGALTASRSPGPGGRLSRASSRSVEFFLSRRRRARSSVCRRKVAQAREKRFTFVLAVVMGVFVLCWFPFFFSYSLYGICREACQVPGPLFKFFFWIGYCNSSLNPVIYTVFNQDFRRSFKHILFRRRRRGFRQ

[7] = inhibitors of larval lipid processing in zebrafish, primary screen, whole organism, PED6 fluorescence, gall bladder and intestine (AID 686;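 active means a full or partial loss of lipid-probe fluorescence in the fish gall bladder, intestine or both, judged by eye; inactive means no fluorescence loss, or compound toxic to the fish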;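 further: larvae 5 to 7 days old with five fish per well; signal comes from phospholipase A2 cleavage of quenched PED6 carried via bile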); conditions: Zebrafish larvae PED6 lipid processing, fluorescence scoring; screened at 20 µM (by protocol)
How it was run: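 Incubation: overnight exposure of larvae to compound plus PED6 / Test system: live zebrafish larvae aged 5-7 days, whole organism / Amount: 5 larvae per well / Read-out basis: visual per-well fluorescence inhibition score / Signal: visual fluorescence microscopy scoring of gall bladder, gut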

[8] = inhibitors of Sendai virus-induced IRF3 signaling, primary screen, TLR/RLR signaling modifier project, cell-based, Sendai virus stimulus, luciferase, 10K MLSCN set (AID 602276;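 active means inhibition at or above 50% at 10 µM; inactive means inhibition below 50%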;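 further: firefly luciferase from ISG56 promoter only with Renilla not read in this screen; 0% = Sendai virus plus DMSO and 100% = medium plus DMSO without virus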); conditions: HEK293 RL24 IRF3 luciferase reporter, at 10 µM, stronger effect = higher value
[9] = inhibitors of poly I:C-induced TLR3 signaling, primary screen, cell-based, poly I:C stimulus, luciferase, 10K MLSCN set (AID 602277;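 active means inhibition of the reporter signal at or above 50%; inactive means inhibition below 50%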); conditions: HEK293-TLR3 RL24 IRF3 luciferase reporter, at 10 µM, stronger effect = higher value

Structure (SMILES) | cell count [1] | inhibition [1] | inhibition of aggregation [2] | nuclei count [2] [%] | inhibition [3] | nuclei count [3] [%] | fluorescence slope [4] | NADPH fluorescence slope [5] | slope [6] | outcome [7] | inhibition [8] | inhibition [9]
CCN(C(=O)c1ccnc(C(C)(C)C)c1)c1ccccc1 | 334 | 4.4% (inactive) | -6.8% (inactive) | 99.8 | -63.1% (inactive) | 128 | -0.385 (inactive) | -1.8e-05 (inactive) | 0.0045 (inactive) | inactive | 13.6% (inactive) | 11.3% (inactive)
CCOC(=O)C1CCN(CC(=O)Nc2c(C(=O)OC)[nH]c3ccc(Cl)cc23)CC1 | 340 | 4.8% (inactive) | -27.5% (inactive) | 104 | -29.3% (inactive) | 107 | -0.383 (inactive) | -6.2e-05 (inactive) | 0.00328 (inactive) | inactive | 8.17% (inactive) | -16.2% (inactive)
O=C(O)C1CCCCC1C(=O)Nc1ccccn1 (configuration not stated) | 475 | -7.1% (inactive) | -2.7% (inactive) | 109 | 18.5% (inactive) | 83.2 | -0.445 (inactive) | -5e-05 (inactive) | 0.00502 (inactive) | inactive | 7.72% (inactive) | 0.963% (inactive)
CCOC(=O)c1ccccc1NC1CC(=O)N(c2ccccc2C)C1=O (configuration not stated) | 242 | 6.7% (inactive) | 12.6% (inactive) | 97.9 | 8.6% (inactive) | 94.8 | -0.262 (inactive) | 9.8e-06 (inactive) | 0.00569 (inactive) | inactive | -4.41% (inactive) | -8.61% (inactive)
COc1cc(CO)cc(-c2cc(CO)cc(OC)c2OC)c1OC | 547 | 3.5% (inactive) | 19.5% (inactive) | 76.2 | 49.8% (inactive) | 60.6 | -0.367 (inactive) | -5.9e-05 (inactive) | 0.00523 (inactive) | inactive | 11.3% (inactive) | 15.6% (inactive)
O=C1NC(=O)C(CC(=O)N(c2ccccc2)C2(C(=O)NC3CCCC3)CCCCC2)N1 (configuration not stated) | 384 | -1.1% (inactive) | 25.6% (inactive) | 83.3 | -24.5% (inactive) | 108 | -0.391 (inactive) | -1.3e-05 (inactive) | 0.00517 (inactive) | inactive | 14.9% (inactive) | 11.4% (inactive)
CCOC(=O)C1CCN(CC(=O)c2c(C)[nH]c3ccccc23)CC1 | 669 | 3.9% (inactive) | -5.8% (inactive) | 99.6 | 11.6% (inactive) | 102 | -0.421 (inactive) | -1.5e-05 (inactive) | 0.00551 (inactive) | inactive | -3.58% (inactive) | 15.2% (inactive)
Cc1cccc(N(CC(=O)N2CCCC2)S(=O)(=O)c2ccccc2)c1C | 288 | -2.3% (inactive) | 23.9% (inactive) | 87.6 | -156% (inactive) | 98.1 | -0.423 (inactive) | -4.5e-05 (inactive) | 0.00511 (inactive) | inactive | -11.4% (inactive) | -6.79% (inactive)
COc1ccc(N2CCN(C(=O)CSc3ccccc3)CC2)cc1 | 393 | -11.8% (inactive) | 1.5% (inactive) | 105 | -18.6% (inactive) | 108 | -0.401 (inactive) | -5.3e-05 (inactive) | 0.00515 (inactive) | inactive | -14.2% (inactive) | -34.1% (inactive)
CNC(=O)c1ccc2nc(NC(C)=O)sc2c1 | 382 | -10.3% (inactive) | 4.1% (inactive) | 74.6 | 13.2% (inactive) | 56.8 | -0.327 (inactive) | -6.5e-05 (inactive) | 0.00564 (inactive) | inactive | -11.9% (inactive) | -21.9% (inactive)
O=C(O)c1ccc(NC(=O)c2cccs2)cc1 | 464 | 1.2% (inactive) | 6.1% (inactive) | 89.3 | -75.3% (inactive) | 117 | -0.362 (inactive) | -2.7e-05 (inactive) | 0.00441 (inactive) | inactive | 9.12% (inactive) | 13.8% (inactive)
